Experimental data pooled from the literature.
Protocols differ between the studies behind these lines.
Target: Cyclin-dependent kinase 16 (CDK16, Homo sapiens, UniProt Q00536)

CN(C)c1nccc(-c2cnn3ncccc23)n1
remaining binding (binding; 1 µM): 100%

O=C(NC[C@@H]1[C@H]2CN(C(=O)OCc3cc(C(F)(F)F)cc(C(F)(F)F)c3)C[C@@H]12)c1ccc2[nH]nnc2c1
remaining binding (cell-free assay, competition with immobilised ligand; 1 µM): 100%

O=C(c1ccc(Nc2ncc(Cl)c(-c3cc4ccccc4s3)n2)cc1)N1CCC(N2CCCC2)CC1
remaining binding (binding, competition with immobilised ligand; 1 µM): 0.7%

COc1ncc2cc3ccccc3nc2c1C#N
remaining binding (cell-free assay, competition with immobilised ligand; 5 µM): 97%

CN(C)c1nccc(-c2cnc3ncccn23)n1
remaining binding (binding; 1 µM): 73%

COc1cc(-c2cn(C3CCc4c(F)cccc4N(CC(F)(F)F)C3=O)nn2)ccc1-n1cnc(C)c1 (stereo not shown)
remaining binding (cell-free assay, competition with immobilised ligand; 1 µM): 82%

FC(F)(F)Oc1cccc(-c2cnc3ccc(-c4ccncc4)nn23)c1
remaining binding (cell-free assay, competition with immobilised ligand; 5 µM): 53%

COc1cnc(Nc2cccc(S(N)(=O)=O)c2)nc1N1CCN(c2ccccc2)C(=O)C1
remaining binding (binding, competition with immobilised ligand; 1 µM): 92%

CN(c1nccc(-c2cnn3ncccc23)n1)C1CC1
remaining binding (binding; 1 µM): 100%

N#Cc1ccccc1CSc1nnc2c(n1)[nH]c1ccccc12
remaining binding (binding, competition with immobilised ligand; 10 µM): 100%

C[C@@]1(Cc2ccc(C#N)cc2)C(=O)N(c2cc(Cl)cc(Cl)c2)c2ncc(C(=O)NC3(c4nc(C5CCC5)no4)CC3)n21
remaining binding (cell-free assay, competition with immobilised ligand; 1 µM): 97%

CC(C)(C)c1ccc(-c2nc(CBr)nn2-c2cccc(O)c2)cc1
remaining binding (cell-free assay, competition with immobilised ligand; 10 µM): 69%

N[C@@H]1CCN(c2nccc(-c3cnn4ncccc34)n2)C1
remaining binding (binding; 1 µM): 95%

COCCOc1nc(-c2ccc(Cl)nc2)nc2c1CN(C(=O)c1ncn3ccccc13)CC2
remaining binding (cell-free assay, competition with immobilised ligand; 0.1 µM): 100%

C[C@H]1CCN(c2nccc(-c3cnn4ncccc34)n2)C1
remaining binding (binding; 1 µM): 95%

C[C@@H]1CN(c2ccc3ncc(-c4ccc5[nH]nc(C6CC6)c5c4)n3n2)C[C@H](C)O1
remaining binding (binding, competition with immobilised ligand; 0.5 µM): 100%

Cc1cnc(Nc2ccc(C(=O)N3CCC(N4CCCC4)CC3)cc2)nc1-c1cc2ccccc2s1
remaining binding (binding, competition with immobilised ligand; 1 µM): 3.9%

CN(C)c1ncc(F)c(-c2cnn3ncccc23)n1
remaining binding (binding; 1 µM): 96%

O=C(NCCCN1CCOCC1)c1ccc(Nc2ncc(Cl)c(-c3ccc(Cl)s3)n2)cc1
remaining binding (binding, competition with immobilised ligand; 1 µM): 23%

CNCc1ccccc1-c1csc([C@H](C)Nc2nc(C)nc3cc(OC)c(OC)cc23)c1
remaining binding (cell-free assay, competition with immobilised ligand; 1 µM): 83%

O=C(Nc1c[nH]nc1C(=O)NC1CCNCC1)c1cc(F)cc(F)c1
remaining binding (binding, competition with immobilised ligand; 1 µM): 12%

O=C(Nc1ccc(Oc2ccc(F)cc2)cc1)N1CCc2ncccc2[C@H]1c1ccc(F)cc1
remaining binding (cell-free assay, competition with immobilised ligand; 1 µM): 65%

Nc1ncc2c(n1)-c1c([nH]c3ccc(C#CC4CC4)cc13)CCCC2
remaining binding (binding, competition with immobilised ligand; 1 µM): 100%

CN(c1ccnc(CNc2nc(Nc3ccc4c(c3)CC(=O)N4)ncc2C(F)(F)F)n1)S(C)(=O)=O
remaining binding (cell-free assay, competition with immobilised ligand; 1 µM): 82%

Cc1cnn2ncc(-c3ccnc(N(C)C)n3)c2c1
remaining binding (binding; 1 µM): 100%
